From PMC4383680 (Nature, 2015)
Entries after “also recorded” stand apart in the source; their conditions may differ. No end group written: not given here.

Experiments:
[1] = biological target: MC4R + Kir7.1 (M125R) in HEK293 cells (Homo sapiens, UniProt P32245); assay type: cell-based
[2] = test system: PVN MC4R neurons; assay: Firing frequency of PVN MC4R neurons; assay type: cell-based, mouse
Method in brief: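 Slices from MC4R-GFP mice, 200 μm, cut at 44–49°, held in oxygenated ACSF at 31 °C. AgRP applied to the bath. Cells held around −50 mV so they fire spontaneously. Firing frequency counted for 3 min before peptide and for 3 min at 7–11 min after, then compared.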

[3] = test system: PVN MC4R neurons; assay: Voltage clamp; assay type: cell-based, mouse
[4] = test system: PVN MC4R neurons; assay: Current clamp membrane potential of PVN MC4R neurons, hypothalamic slices; assay type: cell-based, mouse; details: for amplitude of α-MSH depolarization at higher concentration of salt: BaCl2 >1 mM, CsCl >2.5 mM; for effect of BaCl2 or CsCl on α-MSH induced depolarization: external, various concentrations
Method in brief: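 MC4R-GFP mouse hypothalamic slices, 200 μm, cut at 44–49° to horizontal in near-freezing oxygenated aCSF and kept in oxygenated ACSF at 31 °C. α-MSH (250 nM) bath-applied. Continuous current clamp with membrane potential held at −55 to −60 mV to prevent spontaneous firing. Potential averaged over 3 min before peptide versus a 3 min window 7–11 min after. Zero-ATP internal at pH 7.2, 298 mosmol/kg.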

[5] = biological target: T1, MC4R (Homo sapiens, UniProt P32245); assay: β-arrestin recruitment; assay type: cell-based; details: increasing concentrations, PathHunter, 90 min, 37 °C
[6] = test system: MC4R - Gαi; assay: Coupling of MC4R to Gαi; assay type: cell-based; details: Extended Data Fig. 6a–c
[7] = test system: inward rectifying K+ (Kir) channels; details: at concentrations that block other Kir channels; ref [12]; cited from earlier work
[8] = test system: D1 dopamine receptor in PVN neurons; assay: D1 receptor mediated depolarization of PVN neurons; assay type: cell-based, mouse; details: 5 μM SKF83822
Method in brief: (§1)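 Mouse hypothalamic slices, 200 μm, cut at 44–49° from horizontal in oxygenated near-freezing aCSF and transferred to oxygenated ACSF at 31 °C. PVN neurons recorded in whole cell mode. Cells accepted only with holding current ≤30 pA at −70 mV, large rebound spikes, ability to fire, and no blebbing or visible nucleus.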

[9] = test system: μ-opioid receptor in PVN MC4R neurons; assay: μ-opioid; assay type: cell-based, mouse; details: DAMGO 10 μM; for effect on DAMGO response: GTPγS 1.5 mM or gallein 25 μM
Method in brief: as §1

[10] = biological target: 3HA-MC4R (melanocortin-4 receptor) (human) (UniProt P32245)
[11] = biological target: T1, MC4R; assay: Intracellular cAMP / MC4R coupling to Gαs; assay type: cell-based; details: Fig. 4a

T1 sequence (P32245 whole entry): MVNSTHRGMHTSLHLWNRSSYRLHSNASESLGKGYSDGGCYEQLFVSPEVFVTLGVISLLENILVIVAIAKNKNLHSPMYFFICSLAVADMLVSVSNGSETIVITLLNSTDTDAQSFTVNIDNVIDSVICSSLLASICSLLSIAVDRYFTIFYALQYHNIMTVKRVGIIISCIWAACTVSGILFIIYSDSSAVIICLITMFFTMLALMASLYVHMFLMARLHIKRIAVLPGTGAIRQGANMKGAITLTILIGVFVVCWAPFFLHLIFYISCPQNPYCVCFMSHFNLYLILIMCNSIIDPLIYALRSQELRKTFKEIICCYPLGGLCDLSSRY
Chain of 3HA-MC4R (melanocortin-4 receptor) (human) (P32245 whole entry): as above
Chain of MC4R + Kir7.1 (M125R) in HEK293 cells (P32245 whole entry, stated change not applied): as the sequence (P32245 whole entry) above

CSCC[C@@H]1NC(=O)[C@H](C)NC(=O)[C@H]([C@@H](C)O)NC(=O)CNC(=O)[C@H](CC(C)C)NC(=O)[C@H](CCCCN)NC(=O)[C@H](CCCNC(=N)N)NC(=O)[C@@H]2CSSC[C@@H]3NC(=O)[C@@H]4CCCN4C(=O)[C@H](C(C)C)NC(=O)[C@H](CCC(N)=O)NC(=O)[C@H](CCC(N)=O)NC(=O)CNC(=O)[C@H](CC(C)C)NC(=O)[C@@H]4CSSC[C@H](NC(=O)[C@H]([C@@H](C)O)NC(=O)[C@H](C)NC(=O)[C@H](CSSC[C@@H](C(=O)N[C@@H](CO)C(=O)N[C@@H](CCCNC(=N)N)C(=O)N[C@H](C(=O)O)[C@@H](C)O)NC(=O)[C@@H]5CCCN5C(=O)[C@H](CC(N)=O)NC1=O)NC(=O)[C@@H]1CCCN1C(=O)[C@H](CC(=O)O)NC(=O)[C@H](CSSC[C@H](NC(=O)[C@H](CCCNC(=N)N)NC(=O)[C@H](CCCNC(=N)N)NC(=O)[C@H](CO)NC(=O)[C@@H](N)CO)C(=O)N[C@@H](C(C)C)C(=O)N[C@@H](CCCNC(=N)N)C(=O)N[C@@H](CC(C)C)C(=O)N[C@@H](Cc1c[nH]cn1)C(=O)N[C@@H](CCC(=O)O)C(=O)N[C@@H](CO)C(=O)N4)NC3=O)C(=O)N[C@@H](Cc1ccc(O)cc1)C(=O)N[C@H]1CSSC[C@H](NC(=O)[C@H](Cc3ccccc3)NC(=O)[C@H](C)NC(=O)[C@H](CC(N)=O)NC(=O)[C@H](Cc3ccccc3)NC(=O)[C@H](Cc3ccccc3)NC(=O)[C@H](CCCNC(=N)N)NC1=O)C(=O)N[C@@H](Cc1ccc(O)cc1)C(=O)N2 [AgRP, Agouti-related protein]
duration of increase of Tl+ flux ([1]; low dose AgRP 1 nM, data not shown): up to 24 h
effect on firing activity ([2]; AgRP, cells held around −50 mV): inhibiting their firing activity
effect on K+ current of PVN MC4R neurons [3]: generates hyperpolarizing current by opening of inward rectifying K^+ channels; also recorded: increases the density of an inward rectifying K^+ current
reversal potential of AgRP-activated current ([3]; AgRP 50 nM, 20 mM external K+): −46.7 +/− 3.0 mV
increase of membrane conductance ([3]; AgRP 50 nM, 20 mM external K+, n=6): 75%
membrane potential response ([4]; 100 nM AgRP, bath application, current clamp, **p<0.01): hyperpolarized PVN MC4R neurons; also recorded: hyperpolarizing response
β-arrestin recruitment [5]: did not appear to; also recorded: without any effect
coupling to Gαi [6]: did not appear to couple the MC4R to the cAMP inhibitory G protein, Gαi

[Ba+2].[Cl-].[Cl-] [BaCl2]
sensitivity of Kir7.1 to external salt [7]: resistant
amplitude of α-MSH depolarization at higher concentration of salt [4]: increased amplitude
effect of BaCl2 or CsCl on α-MSH induced depolarization ([4]; current clamp): not blocked in higher concentrations; also recorded: persisted

[Cl-].[Cs+] [CsCl]
sensitivity of Kir7.1 to external salt [7]: resistant
amplitude of α-MSH depolarization at higher concentration of salt [4]: increased amplitude
effect of BaCl2 or CsCl on α-MSH induced depolarization ([4]; current clamp): not blocked in higher concentrations; also recorded: persisted

Nc1nc2c(ncn2[C@@H]2O[C@H](COP(=O)(O)OP(O)(O)=S)[C@@H](O)[C@H]2O)c(=O)[nH]1 [GDPβS]
effect on D1 (SKF83822) mediated depolarization ([8]; 5 mM GDPβS intrapipette): blocks the depolarization and firing activity induced by SKF83822; also recorded: blocked D1 mediated depolarization
effect on α-MSH induced depolarization ([4]; 5 mM GDPβS, intrapipette): fails to block the α-MSH – induced depolarization; also recorded: failed to block α-MSH induced depolarization of PVN MC4R neurons

Nc1nc2c(ncn2[C@@H]2O[C@H](COP(=O)(O)OP(=O)(O)OP(O)(O)=S)[C@@H](O)[C@H]2O)c(=O)[nH]1 [GTPγS]
effect on DAMGO response [9]: does block the hyperpolarization induced by μ-opioid agonist
effect on α-MSH induced firing or depolarization ([4]; GTPγS 1.5 mM, whole cell): ineffective in blocking neuronal firing or depolarization; also recorded: fails to block the depolarization induced by α-MSH

CCCCCCCC(=O)OC[C@H](COP(=O)(O)O[C@@H]1[C@H](O)[C@H](O)[C@@H](OP(=O)(O)O)[C@H](OP(=O)(O)O)[C@H]1O)OC(=O)CCCCCCC [PI(4,5)P2 diC8]
effect on α-MSH induced depolarization ([4]; 100 μM PI(4,5)P2 diC8 in zero ATP internal solution): significantly increased the amplitude of the α-MSH induced depolarization; also recorded: potentiated the α-MSH-induced response

C=CCN1CCc2c(cc(O)c(O)c2Cl)C(c2cccc(C)c2)C1 (stereo not shown) [SKF83822]
depolarization of PVN neurons by D1 agonist [8]: causes depolarization of PVN neurons; also recorded: depolarized PVN neurons

Nc1ncnc2c1ncn2C1CCCO1 (stereo not shown) [SQ22536]
effect on α-MSH induced depolarization ([4]; SQ22536 25 μM, adenylyl cyclase inhibition): fails to block depolarizing effects of α-MSH; also recorded: failed to block α-MSH induced depolarization

N#CC(=C(/N)Sc1ccccc1N)/C(C#N)=C(/N)Sc1ccccc1N [U0126]
effect on α-MSH induced increase in firing frequency ([2]; U0126 1 μM, whole cell): ineffective in blocking neuronal firing or depolarization; also recorded: fails to block α-MSH -induced increase in firing frequency

Cc1ccc(OCC(O)Cn2c(=N)n(Cc3ccccc3)c3ccccc32)cc1 (stereo not shown) [VU573]
inhibition of depolarizing effect of α-MSH ([4]; 15 μM VU573, 250 nM α-MSH): ~ 80%

O=[N+]([O-])c1ccc(CN2CCOCCOCCN(Cc3ccc([N+](=O)[O-])cc3)CCOCC2)cc1 [VU590]
effect of Kir blocker on α-MSH induced depolarization ([4]; 250 nM α-MSH, blocker concentration not given): blocked

O=C1OC2(c3ccccc31)c1ccc(O)c(O)c1Oc1c2ccc(O)c1O [gallein]
effect on DAMGO response [9]: blocks the effects of DAMGO
effect on α-MSH induced firing or depolarization ([4]; gallein 25 μM, Gβγ blocker): ineffective in blocking neuronal firing or depolarization; also recorded: fails to inhibit α-MSH induced depolarization

DAMGO
effect of DAMGO on membrane potential [9]: hyperpolarization

miniAgRP (AgRP 87-120) (from UniProt O00253 87-120) (peptide)
stimulation of Kir7.1 activity, potency [10]: 1.7e-07

miniAgRP: AgRP analogue, AgRP87-120 (87-122); synthesized, purified and folded by authors (CVRLHESCLGQQVPCCDPCATCYCRFFNAFCYCR; ends and bridges not checked; also: folded, disulfide pairing not given here; UniProt O00253 87-120, looked up, fragment)
coupling of MC4R to Kir7.1 ([1]; Fig. 4b): lost its ability to couple MC4R to Kir7.1
potency in inhibition of MC4R coupling to Gαs [11]: retains normal affinity for MC4R, and potency in inhibition of MC4R coupling to Gαs

SSRRCVRLHESCLGQQVPCCDPCATCYCRFFNAFCYCRKLGTAMNPCSRT (domain or fragment, ends and bridges not checked; cysteine pairing not given here) [wtAgRP (83-132)]
stimulation of Kir7.1 activity, potency [10]: 3.6e-09
